Results: paper PMC4334291 (Journal of Chemical Information and Modeling, 2014)

Columns and labels:
SH-SY5Y cells = assay: Mammalian cells growth/toxicity assay; type: cell-based, human; conditions: data not shown; 2 days
E. coli JM109 = assay: Bacterial growth assay, E. coli JM109; type: cell-based; conditions: data not shown
Method in brief: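 JM109 culture handled as follows: overnight growth at 37 °C, 300 rpm, in 0.5% yeast extract/1% tryptone/0.5% NaCl medium (pH 7.0), then 10× dilution. Incubated at 37 °C, 300 rpm, in medium with test compound, 0.3% DMSO as negative control or ampicillin as positive control. Culture absorbance at 595 nm read after 4, 6 and 8 h.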

E. coli BL21 = assay: Bacterial growth assay, E. coli BL21; type: cell-based; conditions: 100 μM, 4 and 8 h
Method in brief: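 E. coli BL21 grown overnight at 37 °C and 300 rpm in 0.5% yeast extract, 1% tryptone, 0.5% NaCl (pH 7.0), then diluted 10×. Grown at 37 °C and 300 rpm with test compound at 100 μM, 0.3% DMSO (negative control) or ampicillin 100 μM (positive control). A595 read at 4, 6 and 8 h. Four independent experiments, mean ± SEM, Dunnett's test.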

[1] = system: S. epidermidis ATCC 12228; assay: Bacterial growth assay, S. epidermidis; type: cell-based, Staphylococcus epidermidis; conditions: 100 μM, after 6 h
Method in brief: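 Overnight culture at 37 °C and 300 rpm in 1% peptone, 1% beef extract, 0.5% NaCl (pH 7.1), diluted 15×. Grown at 37 °C and 300 rpm with test compound at 100 μM, 0.3% DMSO (negative control) or ampicillin 100 μg/mL (positive control). A595 read at 6 h. Four independent experiments, mean ± SEM, Bonferroni all-pair comparison.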

MDCK cells = assay: Mammalian cells growth/toxicity assay; type: cell-based, Canine; conditions: 30 μM, 1 day
Method in brief: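 MDCK cells kept in DMEM with 10% FBS, penicillin/streptomycin and 2 mM L-glutamine. Seeded at 5.0 × 10^3 cells/well for 6 h (37 °C, 5% CO2), then starved overnight in 0.25% FBS DMEM. Exposed for 1 day to test compound at 30 μM or ampicillin 30 μM (negative control). CCK-8 added; A450 of WST-8 formazan read after 3 h. Four independent experiments, mean ± SEM, Dunnett's test.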

wild-type saDHFR = wild-type saDHFR (Staphylococcus aureus, UniProt P0A017); assay: S. aureus DHFR enzymatic assay; type: biochemical
Solubility in DMSO = type: physicochemical; conditions: at 100 μM in DMSO

Chain of wild-type saDHFR (P0A017 whole entry): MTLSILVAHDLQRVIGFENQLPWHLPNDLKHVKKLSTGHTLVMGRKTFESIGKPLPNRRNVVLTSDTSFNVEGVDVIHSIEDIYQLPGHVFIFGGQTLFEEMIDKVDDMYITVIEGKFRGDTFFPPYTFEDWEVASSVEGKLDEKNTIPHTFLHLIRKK

SMILES	Cell death induced in SH-SY5Y cells (SH-SY5Y cells)	Inhibitory effect on the growth of E. coli JM109 (E. coli JM109)	Inhibitory effect on the growth of E. coli BL21 (E. coli BL21)	Inhibitory effect on the growth of S. epidermidis [1]	Toxic effects on MDCK cells (MDCK cells)	IC50 (wild-type saDHFR) [nM]	Solubility in DMSO (Solubility in DMSO)
O=C(O)CN1C(=O)C(=C2C(=O)N(Cc3ccc(Cl)cc3)c3ccccc32)SC1=S [KB1, {5-[1-(4-chlorobenzyl)-2-oxo-1,2-dihydro-3H-indol-3-ylidene]-4-oxo-2-thioxo-1,3-thiazolidin-3-yl}acetic acid]	43.3%	did not show inhibitory effects	did not show inhibitory effects	strong inhibitory effects	did not show any toxic effects		
O=C(O)CCCN1C(=O)C(=C2C(=O)N(Cc3ccc(Cl)cc3)c3ccccc32)SC1=S [KBS1, 4-{5-[1-(4-chlorobenzyl)-2-oxo-1,2-dihydro-3H-indol-3-ylidene]-4-oxo-2-thioxo-1,3-thiazolidin-3-yl}butanoic acid]	35.4–52.1%	no inhibitory effects	no inhibitory effects	significant inhibitory effects	weak toxic effect	460 ± 170	
Cc1ccc(CN2C(=O)C(=C3SC(=S)N(CC(=O)O)C3=O)c3ccccc32)cc1 [KBS2, {5-[1-(4-methylbenzyl)-2-oxo-1,2-dihydro-3H-indol-3-ylidene]-4-oxo-2-thioxo-1,3-thiazolidin-3-yl}acetic acid]							not soluble
O=C(O)CN1C(=O)C(=C2C(=O)N(Cc3ccccc3Cl)c3ccccc32)SC1=S [KBS3, {5-[1-(2-chlorobenzyl)-2-oxo-1,2-dihydro-3H-indol-3-ylidene]-4-oxo-2-thioxo-1,3-thiazolidin-3-yl}acetic acid]	35.4–52.1%	no inhibitory effects	no inhibitory effects	significant inhibitory effects	did not exhibit toxic effects		
O=C(O)CCN1C(=O)C(=C2C(=O)N(Cc3ccc(F)cc3)c3ccccc32)SC1=S [KBS4, 3-{5-[1-(4-fluorobenzyl)-2-oxo-1,2-dihydro-3H-indol-3-ylidene]-4-oxo-2-thioxo-1,3-thiazolidin-3-yl}propanoic acid]	35.4–52.1%	no inhibitory effects	no inhibitory effects	significant inhibitory effects	did not exhibit toxic effects		
CCOCCCN1C(=O)C(=C2C(=O)N(Cc3ccc(Cl)cc3)c3ccccc32)SC1=S [KBS5, 1-(4-chlorobenzyl)-3-[3-(3-ethoxypropyl)-4-oxo-2-thioxo-1,3-thiazolidin-5-ylidene]-1,3-dihydro-2H-indol-2-one]				inactive			
